In ChEMBL document CHEMBL1131336, “Synthesis and serotonin receptor affinities of a series of trans-2-(indol-3-yl)cyclopropylamine derivatives” (J Med Chem, 1998):

Columns and labels:
[1] = biological target: T1, 5-hydroxytryptamine receptor 1A (Rattus norvegicus, UniProt P19327); assay: Binding affinity against the 5-hydroxytryptamine 1A receptor labelled with [3H]8-OH-DPAT in rat hippocampal homogenates; assay type: tissue-based, Hippocampus
T1 sequence (P19327 whole entry): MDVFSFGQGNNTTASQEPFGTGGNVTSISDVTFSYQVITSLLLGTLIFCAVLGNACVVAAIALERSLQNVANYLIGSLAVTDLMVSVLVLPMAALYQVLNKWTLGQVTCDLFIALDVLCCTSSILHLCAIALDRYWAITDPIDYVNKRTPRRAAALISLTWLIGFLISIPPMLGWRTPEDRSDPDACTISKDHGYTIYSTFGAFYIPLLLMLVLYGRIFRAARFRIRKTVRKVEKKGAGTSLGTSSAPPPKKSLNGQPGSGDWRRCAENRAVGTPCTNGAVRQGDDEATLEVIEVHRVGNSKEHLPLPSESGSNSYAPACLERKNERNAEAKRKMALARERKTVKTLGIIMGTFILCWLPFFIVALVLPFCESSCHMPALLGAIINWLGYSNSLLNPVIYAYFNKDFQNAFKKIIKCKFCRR
Outline: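 Buffer is 50 mM Tris HCl pH 7.4 with 0.5 mM Na2EDTA, 0.1% Na ascorbate and pargyline. Triplicate tubes with 200-400 µg protein, 15 min at 37 °C, GF/C filtration. Nonspecific binding set with 10 µM 5-HT.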

[2] = biological target: 5-hydroxytryptamine receptor 2A (Homo sapiens, UniProt P28223); assay: Binding affinity against the cloned human 5-hydroxytryptamine 2A receptor using [125I]DOI as the radioligand
Sequence of 5-hydroxytryptamine receptor 2A (P28223 whole entry): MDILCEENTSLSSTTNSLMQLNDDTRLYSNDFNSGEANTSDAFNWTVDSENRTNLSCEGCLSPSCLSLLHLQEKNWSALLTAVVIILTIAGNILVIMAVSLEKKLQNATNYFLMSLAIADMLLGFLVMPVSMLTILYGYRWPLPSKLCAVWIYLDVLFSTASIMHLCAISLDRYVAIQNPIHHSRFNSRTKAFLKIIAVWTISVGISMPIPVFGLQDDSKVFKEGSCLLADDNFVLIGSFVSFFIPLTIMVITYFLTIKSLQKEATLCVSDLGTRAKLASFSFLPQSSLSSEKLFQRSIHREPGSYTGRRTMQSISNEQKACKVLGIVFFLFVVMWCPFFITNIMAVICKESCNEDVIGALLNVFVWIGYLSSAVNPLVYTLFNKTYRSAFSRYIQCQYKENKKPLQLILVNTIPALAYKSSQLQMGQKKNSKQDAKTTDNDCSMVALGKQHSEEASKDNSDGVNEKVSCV
Outline: (§1)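 AV12 hamster fibroblast membranes stably expressing the human receptor, with 0.07-0.15 nM [125I]DOI. Buffer is 10 µM pargyline, 9.75 mM MgCl2, 0.5 mM EDTA, 0.1% ascorbate and 50 mM Tris pH 7.4. Incubation 30 min at 37 °C with about 40 µg (5-HT2A) or 30 µg (5-HT2C) protein, then gamma counting. Nonspecific binding set with 1 µM ketanserin (2A) or 10 µM mianserin (2C).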

[3] = biological target: T2, 5-hydroxytryptamine receptor 2C (Homo sapiens, UniProt P28335); assay: Binding affinity against the cloned human 5-hydroxytryptamine 2C receptor using [125I]DOI as the radioligand; outline: as §1
T2 sequence (P28335 whole entry): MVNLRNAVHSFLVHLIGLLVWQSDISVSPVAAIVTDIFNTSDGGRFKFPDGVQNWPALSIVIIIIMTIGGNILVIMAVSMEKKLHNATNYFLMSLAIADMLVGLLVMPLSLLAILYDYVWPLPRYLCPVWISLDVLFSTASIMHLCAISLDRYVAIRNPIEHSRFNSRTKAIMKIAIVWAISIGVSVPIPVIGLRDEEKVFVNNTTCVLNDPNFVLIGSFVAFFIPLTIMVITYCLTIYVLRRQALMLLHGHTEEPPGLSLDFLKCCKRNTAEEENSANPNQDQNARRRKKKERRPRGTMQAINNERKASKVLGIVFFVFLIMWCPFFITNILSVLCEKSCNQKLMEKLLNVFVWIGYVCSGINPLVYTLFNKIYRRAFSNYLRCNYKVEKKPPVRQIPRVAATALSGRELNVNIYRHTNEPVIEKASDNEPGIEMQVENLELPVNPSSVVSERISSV

[4] = biological target: 5-hydroxytryptamine receptor 2B (Homo sapiens, UniProt P41595); assay: Binding affinity against the cloned human 5-hydroxytryptamine 2B receptor using [3H]5-HT as the radioligand
Sequence of 5-hydroxytryptamine receptor 2B (P41595 whole entry): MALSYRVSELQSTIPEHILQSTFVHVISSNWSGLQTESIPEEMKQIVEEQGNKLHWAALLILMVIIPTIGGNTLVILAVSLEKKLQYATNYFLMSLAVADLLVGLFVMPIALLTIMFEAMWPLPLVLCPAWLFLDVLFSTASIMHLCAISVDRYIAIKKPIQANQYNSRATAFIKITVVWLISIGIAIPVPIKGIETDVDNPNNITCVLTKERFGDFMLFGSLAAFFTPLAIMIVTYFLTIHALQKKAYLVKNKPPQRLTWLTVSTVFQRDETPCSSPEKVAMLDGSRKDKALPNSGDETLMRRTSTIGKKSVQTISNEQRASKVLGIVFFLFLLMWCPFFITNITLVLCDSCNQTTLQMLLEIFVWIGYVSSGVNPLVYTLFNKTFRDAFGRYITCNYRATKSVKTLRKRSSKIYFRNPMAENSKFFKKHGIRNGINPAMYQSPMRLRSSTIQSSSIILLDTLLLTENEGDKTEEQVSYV
Outline: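 Membranes come from AV12 hamster fibroblasts stably expressing the human receptor. About 2 nM [3H]-5-HT is used with drug dilutions spanning 6 log units, in 3 mM CaCl2, 10 µM pargyline, 50 mM Tris and 0.1% ascorbic acid, pH 7.4. Triplicate tubes with 100-150 µg protein, 15 min at 37 °C, PEI-soaked GF/B filtration. Nonspecific binding set with 10 µM 5-HT or 10 µM 1-naphthylpiperazine.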

| Structure (SMILES) | Ki [1] | Ki [2] | Ki [3] | Ki [4] |
| --- | --- | --- | --- | --- |
| COc1ccc2[nH]cc(C3CC3N)c2c1 (stereo not drawn) | 40.1 nM | 30.9 nM | 17.8 nM | 38.1 nM |
| NC1CC1c1c[nH]c2ccc(F)cc12 (stereo not drawn) | 258 nM | 10.2 nM | 1.9 nM | 5.7 nM |
| COc1cccc2[nH]cc(C3CC3N)c12 (stereo not drawn) | – | 45.9 nM | 11.8 nM | 64.9 nM |
| CC(CN)c1c[nH]c2ccccc12 (stereo not drawn) | – | 41 nM | 9.3 nM | 87 nM |
| COc1ccc2[nH]cc(C(C)CN)c2c1 (stereo not drawn) | – | 2.2 nM | 1 nM | 8.3 nM |
| N[C@H]1C[C@@H]1c1c[nH]c2ccccc12 | 810 nM | 132 nM | 21.3 nM | 93.5 nM |
| N[C@@H]1C[C@H]1c1c[nH]c2ccccc12 | 258 nM | 98.2 nM | 44.1 nM | 58.5 nM |
| NC1CC1c1c[nH]c2ccccc12 (racemic) | – | 164 nM | 29.9 nM | 58.3 nM |
